ChEMBL document CHEMBL4725237, “Synthesis and biological evaluation of triazolyl-substituted benzyloxyacetohydroxamic acids as LpxC inhibitors” (Bioorg Med Chem, 2020)
In brackets after ≈: the same amount, converted by molar mass.

Assays:
[1] = Inhibition of LpxC C63A mutant in Escherichia coli […] preincubated for 30 mins followed by incubation for 10 mins by spectrophotometric analysis
Escherichia coli [2] = assay: Antibacterial activity against Escherichia coli BL21 (DE3) assessed as zone of growth inhibition at 10 mmol incubated for overnight by disc diffusion method; assay type: functional; conditions: dose 10 mM; time 12 hrs
Procedure, shortened: (§1)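 Overnight LB cultures (37 °C, 200 rpm), 150 µL spread on LB agar. 15 µL of compound (10 mM stock in DMSO) was applied to 6 mm filter paper disks, with DMSO as negative and CHIR-090 as positive control. Plates were incubated overnight at 37 °C and the diameter of the growth-inhibition zone was measured. At least three runs on separate days.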

Escherichia coli [3] = assay: Antibacterial activity against Escherichia coli BL21 (DE3) assessed as prevention of visible growth incubated for 20 hrs by two-fold serial microbroth dilution method; assay type: functional
Procedure, shortened: (§2)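 Broth microdilution in LB with 5% DMSO. Overnight cultures (LB, 37 °C, 200 rpm) were diluted 1:100 and added to a twofold compound dilution series in DMSO, giving 5·10^6 cfu·mL⁻¹ and final compound 64 to 0.25 µg·mL⁻¹. Plates were incubated 20 h at 37 °C. MIC was taken as the lowest concentration with no visible growth. At least three runs on separate days.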

Escherichia coli [4] = assay: Antibacterial activity against Escherichia coli D22 incubated assessed as prevention of visible growth for 20 hrs by two-fold serial microbroth dilution method; assay type: functional; procedure, shortened: as §2
Escherichia coli [5] = assay: Antibacterial activity against Escherichia coli D22 assessed as zone of growth inhibition at 10 mmol incubated for overnight by disc diffusion method; assay type: functional; conditions: dose 10 mM; time 12 hrs; procedure, shortened: as §1

| SMILES | IC50 [1] [µM] | inhibition zone (IZ) (Escherichia coli [2]) [mm] | MIC (Escherichia coli [3]) [µg/mL] | MIC (Escherichia coli [4]) [µg/mL] | inhibition zone (IZ) (Escherichia coli [5]) [mm] |
| --- | --- | --- | --- | --- | --- |
| O=C(CO[C@H](Cn1ccnn1)c1ccc(C#Cc2ccccc2)cc1)NO | 36 | <6 | > 64 | 1 (≈ 2.76 µM) | 21 |
| C[C@@H](O)[C@H](NC(=O)c1ccc(C#Cc2ccc(CN3CCOCC3)cc2)cc1)C(=O)NO | 0.076 | 31.7 | 0.25 (≈ 0.571 µM) | 0.031 (≈ 0.0709 µM) | 37.5 |
| O=C(CO[C@@H](Cn1ccnn1)c1ccc(C#Cc2ccccc2)cc1)NO | > 200 | <6 | > 64 | ≥ 32 | 11 |
| O=C(CO[C@H](Cn1cc(-c2ccccc2)nn1)c1ccc(OCc2ccccc2)cc1)NO | > 200 | <6 | > 64 | 32 (≈ 72 µM) | 10 |
| O=C(CO[C@H](Cn1nncc1-c1ccccc1)c1ccc(C#Cc2ccccc2)cc1)NO | > 20 | <6 | > 64 | 8 (≈ 18.2 µM) | 10.7 |
| O=C(CO[C@H](Cn1cc(CO)nn1)c1ccc(C#Cc2ccccc2)cc1)NO | 8.5 | <6 | > 64 | 4 (≈ 10.2 µM) | 20.7 |
| O=C(CO[C@H](Cn1ccnn1)c1ccc(OCc2ccccc2)cc1)NO | > 200 | <6 | > 64 | > 64 | 15 |
| O=C(CO[C@@H](CO)c1ccc(C#Cc2ccccc2)cc1)NO | > 200 | <6 | > 64 | 32 (≈ 103 µM) | 13 |
| O=C(CO[C@H](Cn1cc(-c2ccccc2)nn1)c1ccc(C#Cc2ccccc2)cc1)NO | 10.4 | <6 | > 64 | 0.25 (≈ 0.57 µM) | 12.3 |
| O=C(CO[C@H](CO)c1ccc(C#Cc2ccccc2)cc1)NO | 86.2 | 9.5 | 64 (≈ 206 µM) | 1 (≈ 3.21 µM) | 20.5 |
| O=C(CO[C@@H](Cn1cc(-c2ccccc2)nn1)c1ccc(C#Cc2ccccc2)cc1)NO | > 200 | <6 | > 64 | 32 (≈ 73 µM) | 8.7 |
| O=C(CO[C@H](Cn1nncc1CO)c1ccc(C#Cc2ccccc2)cc1)NO | 23.4 | 10.3 | > 64 | 1 (≈ 2.55 µM) | 29.5 |
